# Experimental data from ChEMBL document CHEMBL1921722, “In vitro and in vivo evaluation of select kahalalide F analogs with antitumor and antifungal activities” (Bioorg Med Chem, 2011).
# Active and inactive are the calls of the source.
# Legend:
# NCI-H322M = assay: Cytotoxicity against human NCI-H322M cells assessed as cell growth at 80 nM by sulforhodamine B assay relative to control; assay type: functional; settings: read-out: Activity
# SF-295 [1] = assay: Cytotoxicity against human SF295 cells by sulforhodamine B assay; assay type: functional; settings: for TGI: read-out: pTGI (converted)
# Method in brief: (§1)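 NCI Developmental Therapeutics Program 60-cell-line human tumor panel screen, run at NCI. A single-concentration pre-screen was followed by a five-concentration dose-response in 10-fold steps. GI50 is the concentration that reduces growth of treated cells to half that of untreated control cells. TGI is the concentration that completely halts growth.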
# SF-295 [2] = assay: Antitumor activity against human SF295 cells xenografted in mouse assessed as tumor cell killing at 2.35 mg/kg, ip qd for 4 days by MTT assay; assay type: functional, organism-based; set-up: dose 2.35 mg/kg
# CCRF-CEM [3] = assay: Cytotoxicity against human CCRF-CEM cells assessed as cell growth at 80 nM by sulforhodamine B assay relative to control; assay type: functional; settings: read-out: Activity
# SF-268 = assay: Cytotoxicity against human SF268 cells assessed as cell growth at 80 uM by sulforhodamine B assay relative to control; assay type: functional; settings: read-out: Activity
# CCRF-CEM [4] = assay: Cytotoxicity against human CCRF-CEM cells assessed as cell growth at 80 uM by sulforhodamine B assay relative to control; assay type: functional; settings: read-out: Activity
# OVCAR-5 [5] = assay: Antitumor activity against human OVCAR5 cells xenografted in mouse assessed as tumor cell killing at 2.35 mg/kg, ip qd for 4 days by MTT assay; assay type: functional, organism-based; set-up: dose 2.35 mg/kg
# SW-620 = assay: Cytotoxicity against human SW620 cells assessed as cell growth at 8 uM by sulforhodamine B assay relative to control; assay type: functional; settings: read-out: Activity
# [6] = test system: Mycobacterium intracellulare; assay: Antimicrobial activity against Mycobacterium intracellular ATCC 23068 after 5 days by MABA assay; assay type: functional, organism-based; settings: ATCC 23068, 120 h
# Method in brief: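 M. intracellulare was tested by a modified Franzblau method. Samples were serially diluted in 20% DMSO/saline, run in duplicate, and inocula were adjusted by OD630. […] IC50 is 50% growth inhibition; MIC is the lowest concentration with no detectable growth.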
# U-251 [7] = assay: Antitumor activity against human U251 cells xenografted in mouse assessed as tumor cell killing at 2.35 mg/kg, ip qd for 4 days by MTT assay; assay type: functional, organism-based; set-up: dose 2.35 mg/kg
# UACC-62 [8] = assay: Antitumor activity against human UACC62 cells xenografted in mouse assessed as tumor cell killing at 2.35 mg/kg, ip qd for 4 days by MTT assay; assay type: functional, organism-based; set-up: dose 2.35 mg/kg
# NCI-H23 = assay: Antitumor activity against human NCI-H23 cells xenografted in mouse assessed as tumor cell killing at 4.7 mg/kg, ip qd for 4 days by MTT assay; assay type: functional, organism-based; set-up: dose 4.7 mg/kg
# Method in brief: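 Hollow-fiber assay in mice. Tumor lines were grown in RPMI-1640 with 10% FBS and 2 mM glutamine. Cells at 2 × 10^6 cells/ml were loaded into 1 mm PVDF fibers (500,000 Da cutoff), heat-sealed at 2 cm and held 24–48 h at 37 °C, 5% CO2 before implantation. Compound was given IP. Fibers were collected the day after the fourth treatment for MTT (OD 540 nm, group means). A ≥50% cut in percent net growth versus vehicle counted as positive.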
# MDA-MB-435 [9] = assay: Antitumor activity against human MDA-MB-435 cells xenografted in mouse assessed as tumor cell killing at 2.35 mg/kg, ip qd for 4 days by MTT assay; assay type: functional, organism-based; set-up: dose 2.35 mg/kg
# RPMI-8226 = assay: Cytotoxicity against human RPMI8226 cells assessed as cell growth at 800 nM by sulforhodamine B assay relative to control; assay type: functional; settings: read-out: Activity
# CCRF-CEM [10] = assay: Cytotoxicity against human CCRF-CEM cells assessed as cell growth at 800 nM by sulforhodamine B assay relative to control; assay type: functional; settings: read-out: Activity
# NCI-H522 [11] = assay: Antitumor activity against human NCI-H522 cells xenografted in mouse assessed as tumor cell killing at 2.35 mg/kg, ip qd for 4 days by MTT assay; assay type: functional, organism-based; set-up: dose 2.35 mg/kg
# SR [12] = assay: Cytotoxicity against human SR cells by sulforhodamine B assay; assay type: functional; settings: for TGI: read-out: pTGI (converted); method in brief: as §1
# CCRF-CEM [13] = assay: Cytotoxicity against human CCRF-CEM cells assessed as cell growth at 8 uM by sulforhodamine B assay relative to control; assay type: functional; settings: read-out: Activity
# CCRF-CEM [14] = assay: Cytotoxicity against human CCRF-CEM cells by sulforhodamine B assay; assay type: functional
# Method in brief: (§2)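 Run at NCI in the DTP 60-cell-line human tumor panel by standard procedure. Compounds were first screened at a single concentration, then tested at five tenfold-spaced concentrations. GI50 is the concentration reducing treated-cell growth to half that of untreated controls; TGI is the concentration completely halting growth.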
# CCRF-CEM [15] = assay: Cytotoxicity against human CCRF-CEM cells assessed as cell growth at 8 nM by sulforhodamine B assay relative to control; assay type: functional; settings: read-out: Activity
# OVCAR-5 [16] = assay: Cytotoxicity against human OVCAR5 cells assessed as cell growth at 80 uM by sulforhodamine B assay relative to control; assay type: functional; settings: read-out: Activity
# SR [17] = assay: Cytotoxicity against human SR cells assessed as cell growth at 80 uM by sulforhodamine B assay relative to control; assay type: functional; settings: read-out: Activity
# CAKI-1 [18] = assay: Cytotoxicity against human Caki1 cells assessed as cell growth at 8 nM by sulforhodamine B assay relative to control; assay type: functional; settings: read-out: Activity
# NCI-H522 [19] = assay: Antitumor activity against human NCI-H522 cells xenografted in mouse assessed as tumor cell killing at 3.1 mg/kg, ip qd for 4 days by MTT assay; assay type: functional, organism-based; set-up: dose 3.1 mg/kg
# UACC-62 [20] = assay: Antitumor activity against human UACC62 cells xenografted in mouse assessed as tumor cell killing at 3.1 mg/kg, ip qd for 4 days by MTT assay; assay type: functional, organism-based; set-up: dose 3.1 mg/kg
# CAKI-1 [21] = assay: Cytotoxicity against human Caki1 cells assessed as cell growth at 80 nM by sulforhodamine B assay relative to control; assay type: functional; settings: read-out: Activity
# SF-295 [22] = assay: Antitumor activity against human SF295 cells xenografted in mouse assessed as tumor cell killing at 3.1 mg/kg, ip qd for 4 days by MTT assay; assay type: functional, organism-based; set-up: dose 3.1 mg/kg
# CAKI-1 [23] = assay: Cytotoxicity against human Caki1 cells by sulforhodamine B assay; assay type: functional; method in brief: as §2
# CAKI-1 [24] = assay: Cytotoxicity against human Caki1 cells assessed as cell growth at 800 nM by sulforhodamine B assay relative to control; assay type: functional; settings: read-out: Activity
# OVCAR-5 [25] = assay: Antitumor activity against human OVCAR5 cells xenografted in mouse assessed as tumor cell killing at 3.1 mg/kg, ip qd for 4 days by MTT assay; assay type: functional, organism-based; set-up: dose 3.1 mg/kg
# U-251 [26] = assay: Antitumor activity against human U251 cells xenografted in mouse assessed as tumor cell killing at 3.1 mg/kg, ip qd for 4 days by MTT assay; assay type: functional, organism-based; set-up: dose 3.1 mg/kg
# CAKI-1 [27] = assay: Cytotoxicity against human Caki1 cells assessed as cell growth at 80 uM by sulforhodamine B assay relative to control; assay type: functional; settings: read-out: Activity
# CAKI-1 [28] = assay: Cytotoxicity against human Caki1 cells assessed as cell growth at 8 uM by sulforhodamine B assay relative to control; assay type: functional; settings: read-out: Activity
# MDA-MB-435 [29] = assay: Antitumor activity against human MDA-MB-435 cells xenografted in mouse assessed as tumor cell killing at 3.1 mg/kg, ip qd for 4 days by MTT assay; assay type: functional, organism-based; set-up: dose 3.1 mg/kg
# [30] = read-out: pLC50 (the source's name) (converted)
structure (smiles),measurement,setting,value
C/C=C1\NC(=O)[C@H](Cc2ccccc2)NC(=O)[C@@H](C(C)C)NC(=O)[C@@H]([C@@H](C)CC)NC(=O)[C@H](NC(=O)[C@H](NC(=O)[C@H](CCCNCc2ccc(N3CCOCC3)cc2)NC(=O)[C@H]2CCCN2C(=O)[C@H](NC(=O)[C@@H](NC(=O)[C@@H](NC(=O)[C@H](NC(=O)CCCC(C)C)C(C)C)[C@@H](C)O)C(C)C)C(C)C)[C@@H](C)CC)[C@@H](C)OC(=O)[C@H](C(C)C)NC1=O,growth at 0.08 µM,NCI-H322M,92%
same,GI50,SF-295 [1],1.74 µM
same,LC50,SF-295 [1],> 75.9 µM
same,TGI,SF-295 [1],3.89 µM
same,Activity,SF-295 [2],inactive
same,growth at 0.08 µM,CCRF-CEM [3],123%
same,growth at 80 µM,SF-268,18%
same,growth at 80 µM,CCRF-CEM [4],-31%
same,Activity,OVCAR-5 [5],inactive
same,growth at 8 µM,SW-620,-98%
same,IC50,[6],> 20 µM
same,MBC,[6],> 20 µM
same,MIC,[6],> 20 µM
same,Activity,U-251 [7],inactive
same,Activity,UACC-62 [8],inactive
same,Activity,NCI-H23,inactive
same,Activity,MDA-MB-435 [9],inactive
same,growth at 0.8 µM,RPMI-8226,76%
same,growth at 0.8 µM,CCRF-CEM [10],128%
same,Activity,NCI-H522 [11],inactive
same,GI50,SR [12],3.02 µM
same,LC50,SR [12],> 75.9 µM
same,TGI,SR [12],36.3 µM
same,growth at 8 µM,CCRF-CEM [13],82%
same,GI50,CCRF-CEM [14],22.9 µM
same,CC50,CCRF-CEM [14]; [30],> 75.9 µM
same,TGI,CCRF-CEM [14]; read-out: pTGI (converted),39.8 µM
same,growth at 0.008 µM,CCRF-CEM [15],122%
same,growth at 80 µM,OVCAR-5 [16],-47%
same,growth at 80 µM,SR [17],-7%
C/C=C1\NC(=O)[C@H](Cc2ccccc2)NC(=O)[C@@H](C(C)C)NC(=O)[C@@H]([C@@H](C)CC)NC(=O)[C@H](NC(=O)[C@H](NC(=O)[C@H](CCCNCc2ccc(F)c(C)c2)NC(=O)[C@H]2CCCN2C(=O)[C@H](NC(=O)[C@@H](NC(=O)[C@@H](NC(=O)[C@H](NC(=O)CCCC(C)C)C(C)C)[C@@H](C)O)C(C)C)C(C)C)[C@@H](C)CC)[C@@H](C)OC(=O)[C@H](C(C)C)NC1=O,growth at 0.08 µM,NCI-H322M,95%
same,growth at 0.008 µM,CAKI-1 [18],130%
same,Activity,NCI-H522 [19],inactive
same,Activity,UACC-62 [20],inactive
same,GI50,SF-295 [1],1.26 µM
same,TGI,SF-295 [1],2.4 µM
same,growth at 0.08 µM,CAKI-1 [21],150%
same,Activity,SF-295 [22],inactive
same,GI50,CAKI-1 [23],1.45 µM
same,CC50,CAKI-1 [23]; [30],4.79 µM
same,TGI,CAKI-1 [23]; read-out: pTGI (converted),2.63 µM
same,growth at 0.8 µM,CAKI-1 [24],103%
same,Activity,OVCAR-5 [25],inactive
same,growth at 8 µM,SW-620,-100%
same,IC50,[6],> 20 µM
same,MBC,[6],> 20 µM
same,MIC,[6],> 20 µM
same,Activity,NCI-H23,inactive
same,Activity,U-251 [26],inactive
same,growth at 0.8 µM,RPMI-8226,59%
same,growth at 80 µM,CAKI-1 [27],-56%
same,growth at 8 µM,CAKI-1 [28],-86%
same,GI50,SR [12],1.58 µM
same,LC50,SR [12],> 75.9 µM
same,TGI,SR [12],3.47 µM
same,Activity,MDA-MB-435 [29],inactive
same,growth at 80 µM,OVCAR-5 [16],-98%
